Columns and labels:
[1] = molecular target: T1, Type-1 angiotensin II receptor A (Rattus norvegicus, UniProt P25095); experiment: (§1) Antagonist activity at AT1 receptor in rat aorta; format: functional, tissue-based; conditions: read-out: pA2 (converted)
T1 sequence (P25095 whole entry): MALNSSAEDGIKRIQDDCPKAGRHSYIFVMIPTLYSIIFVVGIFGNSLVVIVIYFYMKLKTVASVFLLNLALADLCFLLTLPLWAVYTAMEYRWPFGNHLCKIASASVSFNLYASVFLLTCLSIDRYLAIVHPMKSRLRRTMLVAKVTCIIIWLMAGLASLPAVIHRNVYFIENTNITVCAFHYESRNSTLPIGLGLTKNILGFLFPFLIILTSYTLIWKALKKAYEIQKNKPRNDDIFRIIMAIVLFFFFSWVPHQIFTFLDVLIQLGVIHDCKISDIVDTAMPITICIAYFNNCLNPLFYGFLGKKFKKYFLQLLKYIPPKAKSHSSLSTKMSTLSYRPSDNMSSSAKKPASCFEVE

[2] = molecular target: T2, Type-1 angiotensin II receptor A (Rattus norvegicus) (UniProt P25095); experiment: as §1; format: functional, tissue-based
T2 sequence (whole entry): T1 sequence (P25095 whole entry)

Rattus norvegicus [3] = experiment: Antihypertensive activity against desoxycortisone-induced hypertension in rat assessed as decrease in mean arterial blood pressure at 3 mg/kg, ip; format: functional, Artery; conditions: route intraperitoneal
In short: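 Hypertension induced in rats with desoxycortisone acetate 40 mg kg-1 s.c. Mean arterial blood pressure recorded through a carotid artery cannula connected to a pressure transducer. Test agents were given intraperitoneally. The dose-finding series used 0.1–30.0 mg kg-1, and the remaining agents were tested at 1.0, 3.0 and 10.0 mg kg-1.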

Rattus norvegicus [4] = experiment: Antihypertensive activity against desoxycortisone-induced hypertension in rat assessed as decrease in mean arterial blood pressure at 5 mg/kg, ip; format: functional, Artery; conditions: route intraperitoneal

Kb [1] [nM]	pA10 [2]	Compound	Activity (Rattus norvegicus [3]) [mmHg]	Activity (Rattus norvegicus [4]) [mmHg]
631	5.4	CCCCc1nc2cc(NC(=O)c3ccc(Cl)cc3)ccc2n1Cc1ccc(-c2ccccc2C(=O)O)cc1	12	–
15.8	7	CCCCc1nc2cc(N)ccc2n1Cc1ccc(-c2ccccc2C(=O)O)cc1	33.3	–
398	3.7	CCCCC(=O)Nc1ccc2c(c1)nc(CCCC)n2Cc1ccc(-c2ccccc2C(=O)O)cc1	21.7	–
251	6	CCCCc1nc2cc(NC(=O)c3ccccc3)ccc2n1Cc1ccc(-c2ccccc2C(=O)O)cc1	19.8	–
316	5.8	CCCCc1nc2cc(NC(=O)c3ccccc3Cl)ccc2n1Cc1ccc(-c2ccccc2C(=O)O)cc1	20.3	–
20	4.7	CCCCc1nc2cc(NC(=O)CC)ccc2n1Cc1ccc(-c2ccccc2C(=O)O)cc1	36.2	–
10	5.9	CCCCc1nc2cc(NC(C)=O)ccc2n1Cc1ccc(-c2ccccc2C(=O)O)cc1	33.5	–
–	6.5	CCCCc1nc(Cl)c(CO)n1Cc1ccc(-c2ccccc2-c2nnn[nH]2)cc1 [LOSARTAN]	–	29.7
79.4	4.4	CCCCc1nc2cc(NC(=O)CCC)ccc2n1Cc1ccc(-c2ccccc2C(=O)O)cc1	26.4	–
10	7.1	CCOc1nc2cccc(C(=O)O)c2n1Cc1ccc(-c2ccccc2-c2nnn[nH]2)cc1	–	31.8

Source: ChEMBL document CHEMBL1156704, “Angiotensin II--AT1 receptor antagonists: design, synthesis and evaluation of substituted carboxamido benzimidazole derivatives” (Eur J Med Chem, 2008)
